Shown are actives, neighbours in structure and some others; about 9.4% of the full set was active somewhere.
T cruzi inh = inhibitors of intracellular T. cruzi growth, primary screen, luminescence, NIH3T3 host cells; T. cruzi beta-gal in NIH3T3, 90 h; inhibition, % (no concentration beside the values); 1.4% of 300,000 active;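 active = mean inhibition across valid replicates above about 55%, limit read from the data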;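 also: signal also drops with host cell toxicity which is not excluded here; 0% = plate median of DMSO wells and 100% = zero luminescence signal; higher percent means less beta-gal luminescence so fewer parasites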
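compound dosing = single 50 nL compound addition per well in DMSO | material = NIH/3T3 host cells with β-galactosidase reporter T. cruzi | input = 5,000 host fibroblasts per well | timing = ≥90 h infection period, 3 h prior cell attachment | read-out basis = percent inhibition of parasite-derived β-gal signal | detection = GalScreen β-gal luminescence, detergent lysis, 60 min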
L major viab = Leishmania major promastigote growth inhibition, primary screen; 9% of 200,000 active; inhibition, % at 10 µM; Leishmania major promastigotes, resazurin fluorescence viability; AID 1063, 2008; in the data active = inhibition above about 50%;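 also: promastigotes grown with compound for 44 hours at 28 °C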
SKKanGAS inh = S. pyogenes SKKanGAS growth inhibitors in kanamycin, primary screen, streptokinase expression inhibitor project, SKKanGAS strain, BacTiter-Glo luminescence; 6 h; inhibition, % at 7.5 µM; 1.3% of 300,000 active;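 active = mean replicate score, as percent of positive control median, at least 50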;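 also: strain carries kanamycin resistance gene driven by streptokinase promoter and grows in 40 µg/ml kanamycin; loss of luminescence reflects streptokinase promoter inhibition or plain growth inhibition; 0% = median of DMSO wells and 100% = positive control at its reference dose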
Beta cell apopt = inhibitors of cytokine-induced beta cell apoptosis, primary screen, luminescence | INS-1E cytokine-induced death, ATP luminescence, 48 h; percent of positive-control rescue, neutral wells zero | protection from apoptosis, % (no concentration beside the values) | 0.8% of 300,000 active;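 active = Every replicate reaches about 75%, or at least half do and their mean reaches it too, limit read from the data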;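 also: 0% = cytokine-treated negative control wells and 100% = positive control rescue; higher means more ATP so stronger rescue from cytokine killing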
CSC inhib = cancer stem cell viability inhibitors, primary screen, luminescence; cancer stem cell-like cells viability; inhibition, % at 7.5 µM; 1.1% of 300,000 active; in the data active = inhibition above about 75%; tested in HMLE shEcad cells
Mdm2 MdmX PPI = inhibitors of human Mdm2-MdmX association, primary screen, cell-based, luminescence, split luciferase, SaOS-2, uHTS; inhibition, % at 8 µM; Protein Mdm4 (Homo sapiens) + E3 ubiquitin-protein ligase Mdm2 (Homo sapiens), …; SaOS-2 split-luciferase Mdm2/MdmX complementation; 3% of 330,000 active;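 active = inhibition of at least 50% at 8 µM in the primary screen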
Target sequence (O15151 whole entry, looked up): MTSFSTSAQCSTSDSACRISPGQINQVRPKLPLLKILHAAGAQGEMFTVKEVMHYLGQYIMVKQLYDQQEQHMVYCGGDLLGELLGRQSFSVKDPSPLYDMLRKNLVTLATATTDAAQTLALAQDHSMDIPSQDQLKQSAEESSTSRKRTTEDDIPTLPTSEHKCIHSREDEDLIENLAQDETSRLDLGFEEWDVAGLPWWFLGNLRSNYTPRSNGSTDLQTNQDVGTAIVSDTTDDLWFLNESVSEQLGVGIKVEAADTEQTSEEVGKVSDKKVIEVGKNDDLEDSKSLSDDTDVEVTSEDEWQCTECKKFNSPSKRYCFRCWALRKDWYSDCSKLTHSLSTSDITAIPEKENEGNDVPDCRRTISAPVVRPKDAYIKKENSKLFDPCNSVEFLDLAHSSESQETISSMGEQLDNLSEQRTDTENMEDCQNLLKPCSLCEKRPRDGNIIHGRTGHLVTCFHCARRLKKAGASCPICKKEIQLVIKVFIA
Target sequence (Q00987 whole entry, looked up): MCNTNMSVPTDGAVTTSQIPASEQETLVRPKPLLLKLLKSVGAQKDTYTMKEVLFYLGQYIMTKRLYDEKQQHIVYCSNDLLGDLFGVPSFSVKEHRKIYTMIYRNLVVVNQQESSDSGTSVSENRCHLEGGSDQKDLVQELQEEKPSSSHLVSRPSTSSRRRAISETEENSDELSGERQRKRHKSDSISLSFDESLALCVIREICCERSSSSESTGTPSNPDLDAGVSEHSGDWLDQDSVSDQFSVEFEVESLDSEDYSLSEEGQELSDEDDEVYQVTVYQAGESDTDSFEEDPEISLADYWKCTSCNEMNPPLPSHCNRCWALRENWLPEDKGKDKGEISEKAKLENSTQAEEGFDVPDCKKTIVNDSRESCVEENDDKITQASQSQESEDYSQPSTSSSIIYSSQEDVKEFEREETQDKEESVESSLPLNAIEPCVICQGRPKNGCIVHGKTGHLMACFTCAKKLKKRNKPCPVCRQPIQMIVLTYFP
Mdm2 MdmX conf = Mdm2-MdmX complex disruptors, retested hits, confirmation, luminescence, single concentration. shares compounds with Mdm2 MdmX PPI. Mdm2-MdmX binding, luminescent assay. inhibition, % at 8 µM. 55% of 10,000 active; in the data active = inhibition above about 40%
FLuc counter = full-length luciferase signal inhibition, confirmation, counter-screen for Mdm2/MdmX interaction inhibitor project, cell-based, single concentration, SaOS-2; inhibition, % at 8 µM; SaOS-2 full-length luciferase counterscreen, luminescence; 77% of 6,200 active; AID 504607, 2011; shares compounds with Mdm2 MdmX PPI;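 active = mean inhibition at 8 µM reaching about 37%, which flags the compound as non-specific, limit read from the data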;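 also: p53-null SaOS-2 cells with luciferase driven by a doxycycline-inducible promoter; compound on cells about two nights before reading with doxycycline added after day one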
Numbers without * were called inactive; ? = inconclusive; . = no result shown.

SMILES | T cruzi inh | L major viab | SKKanGAS inh | Beta cell apopt | CSC inhib | Mdm2 MdmX PPI | Mdm2 MdmX conf | FLuc counter
Cc1cccc(N2CCN(C(=S)Nc3ccc4nc(N5CCN(C)CC5)cc(C)c4c3)CC2C)c1 (stereo not given) | 51 | 98* | -6 | 10 | ? | 88* | 60* | 65*
Cc1cccc(C)c1NC(=O)c1ccc(-c2ccc(Cl)cc2Cl)o1 | 29 | 91* | 32 | 0 | 53 | 56* | 46* | 45*
COCCCNC(=O)/C=C/c1cccc(Cl)c1 | -5 | -6 | 0 | -8 | -12 | 19 | . | .
O=c1c2cc(N3CCOCC3)ccc2[nH]c(=S)n1CCCN1CCN(c2ccccc2F)CC1 | . | 2 | . | 2 | . | 58* | 32 | .
O=C(c1ccccc1)c1ccc(OCC(O)CN2CCOCC2)cc1 (stereo not given) | -1 | 11 | -3 | -1 | -5 | 10 | . | .
CCc1ccc(S(=O)(=O)/N=C2\C=C(Nc3ccc(O)cc3)C(=O)c3ccccc32)cc1 | 52 | . | 109* | 115* | . | 100* | 97* | 2
CSCCC(NS(=O)(=O)c1ccccc1F)C(=O)Nc1cccc(C)n1 (stereo not given) | -12 | . | 20 | . | -7 | 13 | . | .
Cc1cc(N2CCN(C)CC2)nc2ccc(NC(=S)N3CCN(c4ccc(F)cc4)CC3)cc12 | 49 | 100* | -7 | -3 | ? | 94* | 21 | .
OCCN1CCN(c2ncnc3c2c(-c2ccccc2)cn3-c2ccc(F)cc2)CC1 | 21 | 22 | 0 | -7 | . | 25 | . | .
Cc1ccc(OCC(=O)NNC(=S)NC(=O)c2cccs2)c(C)c1 | -8 | . | 87* | 6 | ? | 51* | 9 | .
O=[N+]([O-])c1ccc(S(=O)(=O)Nc2ccncc2)cc1 | -11 | . | 7 | . | . | 50* | 8 | .
CC(=O)c1cccc(OCC(=O)NC2CCCCCC2)c1 | . | . | . | . | . | 12 | . | .
CCn1c(SCC(=O)Nc2nc(-c3ccc(C)cc3)cs2)nnc1-c1ccccc1 | 13 | 13 | 21 | -6 | 19 | 19 | . | .
O=C1C=C(c2ccc3cc[nH]c3c2)C[C@@H](c2ccc3c(c2)OCO3)C1 | . | . | . | 12 | 49 | 57* | 57* | 53*
COc1ccccc1CNC(=O)C1CCN(S(=O)(=O)c2ccc3nc4c(c(C(=O)O)c3c2)CCCC4)CC1 | -9 | . | -5 | -8 | -6 | -30 | . | .
COc1ccc(NC(=O)Cn2nc([N+](=O)[O-])c(Cl)c2C)cc1OC | 30 | . | -5 | 3 | -7 | -5 | . | .
O=C(Cc1ccc(S(=O)(=O)N2CCOCC2)s1)Nc1ccccc1Br | 4 | . | 1 | 0 | 13 | 66* | 0 | .
CCN1C(=O)c2cccc3c(S(=O)(=O)Nc4ccc(OC)cc4OC)ccc1c23 | 10 | 24 | 31 | 19 | 9 | 26 | . | .
COc1ccc(OCC(=O)NC2CCCN(Cc3ccc(Cl)cc3)C2)cc1 (stereo not given) | 37 | . | 2 | -2 | -4 | 22 | . | .
O=C(/C=C/c1cccc2ccccc12)N1CCOCC1 | 3 | . | -6 | . | . | 2 | . | .
Cc1cccn2c(=O)c3cc(C(=O)NC4CCCC4)n(C)c3nc12 | 5 | . | -2 | -4 | 47 | 51* | 51* | 67*
COC(=O)c1ccccc1NC(=O)c1ccc(-c2ccc(Br)cc2)o1 | -5 | -3 | -12 | 10 | 6 | 58* | 62* | 152*
COc1ccc(CSCC(=O)N/N=C/c2ccccc2O)cc1 | 22 | 68* | 23 | -10 | 9 | 57* | 36 | 65*
Nc1nonc1C(=O)NCCNCc1cc(Br)ccc1OCc1ccc(F)cc1 | 5 | -1 | 2 | 62 | 3 | 19 | . | .
Cc1ccc(C(=O)c2cc([N+](=O)[O-])ccc2N2CCCCC2)cc1C | 6 | 24 | 10 | . | -19 | 64* | 58* | 60*
SMILES | T cruzi inh | L major viab | SKKanGAS inh | Beta cell apopt | CSC inhib | Mdm2 MdmX PPI | Mdm2 MdmX conf | FLuc counter
Nc1c(N(CCC2=CCCCC2)C(=O)c2ccccc2F)c(=O)[nH]c(=O)n1Cc1ccccc1 | . | . | . | -3 | . | 22 | . | .
CC(C)Oc1ccc(C(CCN)C2CCCCC2)cc1 (stereo not given) | 33 | . | 1 | 91* | 31 | 88* | 42* | 65*
CCCCSc1nc(C)cc(SCC(=O)N/N=C/c2cccc(OC)c2O)n1 | 1 | 99* | 70* | 48 | ? | 72* | 80* | 34
COC(=O)c1c(NC(=O)COC(=O)c2ccc(NC(=O)CC#N)cc2)sc2c1CCCCC2 | -5 | -6 | 7 | 2 | 0 | 64* | 2 | .
COCCN1C(=O)N[C@@H](c2ccc(Br)cc2)C(C(C)=O)=C1C | . | -3 | . | . | . | . | . | .
CC1(CCc2ccccc2)NC(=O)N(CC(=O)Nc2c(F)cccc2F)C1=O (stereo not given) | . | . | . | 0 | -18 | 8 | . | .
CCOC(=O)C1CCN(Cc2cnc(NC(=O)OC)s2)CC1 | -12 | -1 | 6 | -3 | -9 | -5 | . | .
O=c1c2ccc(Cl)cc2nc(-c2cccc(C(F)(F)F)c2)n1O | -8 | 99* | 97* | 51 | -6 | 88* | 39 | .
c1ccc(-c2noc(-c3ccc4ccccc4c3)n2)nc1 | 7 | 3 | 22 | 15 | 19 | 80* | 83* | 27
Cc1cc(NC(=O)COC(=O)c2oc3c(ccc4ccccc43)c2C)no1 | -23 | -6 | -8 | 20 | -17 | 59* | 31 | 59*
COc1ccc(-c2cc(N)n(S(=O)(=O)c3c(F)c(F)c(F)c(F)c3F)n2)cc1OC | 22 | 24 | 29 | 93* | 42 | 81* | 100* | -1
Cc1ccc(S(=O)(=O)N2CCN(C(=O)COC(=O)CCOc3ccc(C(C)(C)C)cc3)CC2)cc1 | -3 | . | 4 | -10 | . | 10 | . | .
O=C(c1cc(S(=O)(=O)N2CCOCC2)ccc1Cl)N1CCCCC1CO (stereo not given) | . | . | . | 3 | . | 25 | . | .
COc1cc(/C=C/C(=O)c2ccc(Cl)s2)cc(OC)c1O | -53 | 100* | -15 | -22 | -13 | 65* | 51* | 45*

Compound activity as filed in PubChem.
